Data as given in ChEMBL document CHEMBL1132497, “Synthesis and SAR of adatanserin: novel adamantyl aryl- and heteroarylpiperazines with dual serotonin 5-HT(1A) and 5-HT(2) activity as potential anxiolytic and antidepressant agents” (J Med Chem, 1999).

Experiments:
[1] = target: T1, 5-hydroxytryptamine receptor 1A (Rattus norvegicus) (UniProt P19327); assay: Inhibitory activity against 5-hydroxytryptamine 1A receptor of rat hippocampal tissue at 1 uM; type: tissue-based; details: Hippocampus
T1 sequence (whole entry): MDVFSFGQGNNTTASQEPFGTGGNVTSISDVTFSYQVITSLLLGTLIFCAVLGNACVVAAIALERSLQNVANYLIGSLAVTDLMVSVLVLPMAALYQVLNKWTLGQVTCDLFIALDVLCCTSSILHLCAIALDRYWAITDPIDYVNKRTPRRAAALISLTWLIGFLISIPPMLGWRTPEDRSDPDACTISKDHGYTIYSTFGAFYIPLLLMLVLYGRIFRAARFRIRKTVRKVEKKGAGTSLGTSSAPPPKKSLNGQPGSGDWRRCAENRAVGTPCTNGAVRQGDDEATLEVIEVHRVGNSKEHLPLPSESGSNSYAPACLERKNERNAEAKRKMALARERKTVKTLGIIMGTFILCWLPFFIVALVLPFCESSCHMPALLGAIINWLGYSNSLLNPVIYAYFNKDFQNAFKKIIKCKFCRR

[2] = target: D(2) dopamine receptor (Rattus norvegicus) (UniProt P61169); assay: Inhibitory activity against Dopamine receptor D2 of rat limbic tissue at 1 uM; type: tissue-based; details: Limbic system
Chain of D(2) dopamine receptor (Rattus norvegicus) (P61169 whole entry): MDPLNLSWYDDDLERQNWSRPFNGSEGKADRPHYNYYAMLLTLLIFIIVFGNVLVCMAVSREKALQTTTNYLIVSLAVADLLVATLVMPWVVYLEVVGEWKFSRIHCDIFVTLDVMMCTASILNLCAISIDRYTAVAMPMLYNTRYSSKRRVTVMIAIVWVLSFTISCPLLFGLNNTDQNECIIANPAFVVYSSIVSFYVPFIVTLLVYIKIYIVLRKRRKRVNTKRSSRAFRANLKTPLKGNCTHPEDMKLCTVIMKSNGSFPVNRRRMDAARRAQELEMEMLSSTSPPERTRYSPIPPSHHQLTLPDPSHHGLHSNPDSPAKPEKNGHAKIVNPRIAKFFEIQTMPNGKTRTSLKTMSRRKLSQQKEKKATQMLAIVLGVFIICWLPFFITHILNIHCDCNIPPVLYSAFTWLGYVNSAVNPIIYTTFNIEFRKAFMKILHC

[3] = target: T1, 5-hydroxytryptamine receptor 1A (Rattus norvegicus); assay: Inhibitory activity against 5-hydroxytryptamine 1A receptor of rat hippocampal tissue at 0.1 uM; details: Hippocampus
[4] = target: T2, 5-hydroxytryptamine receptor 1A (Rattus norvegicus, UniProt P19327); assay: Antagonist activity against rat hippocampal tissue 5-hydroxytryptamine 1A receptor; type: functional, tissue-based, Hippocampus
T2 sequence (P19327 whole entry): T1 sequence (whole entry)

[5] = target: Serotonin 2 (5-HT2) receptor (Rattus norvegicus, UniProt P30994+P08909+P14842); assay: Inhibitory activity against rat cortical 5-hydroxytryptamine 2 receptor; type: protein assay
Summary of the method: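 Cortical membranes from male Sprague–Dawley rats, incubated 15 min at 37 °C in 50 mM Tris pH 7.6 with 1.0 nM [3H]ketanserin and a range of drug concentrations. Nonspecific binding defined with 100 μM methysergide. Run by filtration and counting.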

D(2) dopamine receptor = D(2) dopamine receptor (Rattus norvegicus, UniProt P61169); assay: Inhibitory activity against rat limbic tissue Dopamine receptor D2; type: tissue-based, Limbic system
Chain of D(2) dopamine receptor (P61169 whole entry): as above
Summary of the method: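 Rat limbic membranes, handled as in the 5-HT2 assay: 15 min at 37 °C, 50 mM Tris pH 7.6, drug concentration range. 30 nM ketanserin in all tubes to block 5-HT2 sites. Nonspecific binding defined with 10 μM sulpiride. Filtration and counting.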

[6] = target: D(2) dopamine receptor (Rattus norvegicus) (UniProt P61169); assay: Inhibitory activity against rat limbic tissue Dopamine receptor D2 at 1 uM concentration; type: tissue-based; details: Limbic system
[7] = target: T1, 5-hydroxytryptamine receptor 1A (Rattus norvegicus); assay: Inhibitory activity against rat hippocampal tissue 5-hydroxytryptamine 1A receptor at 1 uM concentration; type: tissue-based; details: Hippocampus
Rattus norvegicus [8] = assay: Induction of serotonin syndrome against male Sprague-Dawley CD rats following ip administration of the compound; type: functional
Summary of the method: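 Male Sprague–Dawley CD rats (150–250 g), group-housed and acclimated 1 week, given compound or vehicle ip, 8 per group. Forepaw treading, head weaving, tremor, hindlimb abduction, flat body posture and Straub tail each rated 0–3 (maximum 18) over the first 15 min. ED50 by nonlinear regression with inverse prediction.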

Rattus norvegicus [9] = assay: Antagonistic activity antagonist DOI induced head shakes against male Sprague-Dawley CD rats following ip administration of the compound; type: functional
Summary of the method: (§1)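 Male Sprague–Dawley CD rats (200–300 g), 8 per treatment, given compound or vehicle ip 30 min before quipazine 2.5 mg/kg ip or DOI 1.0 mg/kg ip. Rhythmic radial head shakes counted for 30 min after agonist. ED50 by nonlinear regression with inverse prediction.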

Rattus norvegicus [10] = assay: Antagonistic activity against […] induced serotonin syndrome against male Sprague-Dawley CD rats following ip administration of the compound; type: functional
Summary of the method: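 Rats were dosed ip with compound or vehicle (male Sprague–Dawley CD, 150–250 g, 8 per group), then challenged with 8-OH-DPAT 3 mg/kg ip. The six serotonin-syndrome behaviours were each rated 0–3 for a further 15 min. ED50 by nonlinear regression with inverse prediction.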

Rattus norvegicus [11] = assay: Antagonistic activity against quipazine induced head shakes against male Sprague-Dawley CD rats following ip administration of the compound; type: functional; summary of the method: as §1
[12] = target: T1, 5-hydroxytryptamine receptor 1A (Rattus norvegicus); assay: Inhibitory activity against rat hippocampal tissue 5-hydroxytryptamine 1A receptor at 0.1 uM concentration; type: tissue-based; details: Hippocampus

| SMILES | inhibition [1] [%] | Ki [4] [nM] | Ki [5] [nM] | Ki (D(2) dopamine receptor) [nM] | also measured |
| --- | --- | --- | --- | --- | --- |
| Cc1cccc(N2CCN(C[C@H](C)NC(=O)C34C[C@H]5C[C@@H](C3)C[C@@H](C4)C5)CC2)c1C |  |  |  |  | inhibition [3]: 0% |
| COc1ccccc1N1CCN(C(=O)NC23C[C@H]4C[C@@H](C2)C[C@@H](C3)C4)CC1 |  |  |  |  | inhibition [7]: 0% |
| COc1ccccc1N1CCN(CCCNC(=O)NC23C[C@H]4C[C@@H](C2)C[C@@H](C3)C4)CC1.Cl.Cl |  | 1 | 348 | 176 |  |
| C[C@@H](CN1CCN(Cc2ccccc2)CC1)NC(=O)C12C[C@H]3C[C@@H](C1)C[C@@H](C2)C3 |  |  |  |  | inhibition [3]: 0% |
| CC(C)N(CCN1CCN(c2ncccn2)CC1)C(=O)C12C[C@H]3C[C@@H](C1)C[C@@H](C2)C3 | 36 |  |  |  |  |
| O=C(OCCCN1CCN(c2ncccn2)CC1)C12CC3C[C@@H](C[C@H]1C3)C2 |  |  |  |  | inhibition [3]: 12% |
| COc1ccccc1N1CCN(CCCNC(=O)CC23C[C@H]4C[C@@H](C2)C[C@](C)(C4)C3)CC1 |  | 4.4 |  |  | inhibition [6]: 79% |
| C[C@@]12C[C@@H]3C[C@@H](CC(CC(=O)OCCN4CCN(c5cccc(C(F)(F)F)c5)CC4)(C3)C1)C2 | 35 |  |  |  | inhibition [2]: 29% |
| C[C@@]12C[C@@H]3C[C@@H](CC(CC(=O)NCCCN4CCN(c5cccc(Cl)c5)CC4)(C3)C1)C2 | 81 |  |  |  |  |
| COc1ccccc1N1CCN(CCCNC(=O)C23C[C@H]4C[C@@H](C2)C[C@@H](C3)C4)CC1.Cl.Cl |  | 1 | 75 | 200 | ED50 (Rattus norvegicus [8]): 9 mg/kg; ED50 (Rattus norvegicus [9]): 4.4 mg/kg; ED50 (Rattus norvegicus [10]): 5.8 mg/kg; ED50 (Rattus norvegicus [11]): 4.5 mg/kg |
| COc1ccccc1N1CCN(CCNC(=O)NC23C[C@H]4C[C@@H](C2)C[C@@H](C3)C4)CC1 |  | 9 | 38 |  | inhibition [6]: 94% |
| Cl.Cl.O=C(NCCN1CCN(c2cccc(Cl)c2)CC1)C12C[C@H]3C[C@@H](C1)C[C@@H](C2)C3 |  | 0.89 | 16.4 | 129 |  |
| COc1ccccc1N1CCN(CCOC(=O)C23C[C@H]4C[C@@H](C2)C[C@@H](C3)C4)CC1.Cl.Cl |  | 2.5 | 712 | 13.5 |  |
| O=C(N1CCN(c2ncccn2)CC1)C12C[C@H]3C[C@@H](C1)C[C@@H](C2)C3 | 9 |  |  |  |  |
| COc1ccccc1N1CCN(C[C@@H](C)NC(=O)C23C[C@H]4C[C@@H](C2)C[C@@H](C3)C4)CC1 |  | 0.22 |  | 21.5 |  |
| O=C(NC12C[C@H]3C[C@@H](C1)C[C@@H](C2)C3)OCCN1CCN(c2ncccn2)CC1 |  |  |  |  | inhibition [3]: 34% |
| COc1ccccc1N1CCN(CCCOC(=O)C23C[C@H]4C[C@@H](C2)C[C@@H](C3)C4)CC1.Cl.Cl |  | 8.5 | 180 | 35 |  |
| O=C(NCCCN1CCN(c2ncccn2)CC1)NC12CC3CC(CC1C3)C2 |  |  |  |  | inhibition [3]: 69%; inhibition [2]: 6% |
| Cc1cccc(N2CCN(C[C@@H](C)NC(=O)C34C[C@H]5C[C@@H](C3)C[C@@H](C4)C5)CC2)c1C |  |  |  |  | inhibition [3]: 0% |
| O=C(OCCCN1CCN(c2cncc(Cl)n2)CC1)C12C[C@H]3C[C@@H](C1)C[C@@H](C2)C3 |  |  |  |  | inhibition [12]: 5% |
| O=C(OCCN1CCN(C(c2ccc(F)cc2)c2ccc(F)cc2)CC1)C12C[C@H]3C[C@@H](C1)C[C@@H](C2)C3 | 4 |  |  |  |  |
| O=C(OCCCN1CCN(Cc2ccccc2)CC1)C12C[C@H]3C[C@@H](C1)C[C@@H](C2)C3 | 63 |  |  |  |  |
| O=C(NCCN1CCN(c2cccc(C(F)(F)F)c2)CC1)C12CC3CC(CC1C3)C2 | 83 |  |  |  | inhibition [2]: 73% |
| Cl.Cl.O=C(OCCN1CCN(c2ncccn2)CC1)C12C[C@H]3C[C@@H](C1)C[C@@H](C2)C3 |  | 8.5 | 2180 | 708 |  |
| COc1ccccc1N1CCN(CCNC(=O)C23C[C@H]4C[C@@H](C2)C[C@@H](C3)C4)CC1.Cl.Cl |  | 1 | 274 | 24 |  |
| C[C@@H](CN1CCN(c2ncccn2)CC1)NC(=O)C12C[C@H]3C[C@@H](C1)C[C@@H](C2)C3 | 21 |  |  |  | inhibition [2]: 1% |

The next lines start with results.

| inhibition [1] [%] | Ki [4] [nM] | Ki [5] [nM] | Ki (D(2) dopamine receptor) [nM] | SMILES | also measured |
| --- | --- | --- | --- | --- | --- |
| 86 |  |  |  | COc1ccccc1N1CCN(CCOC(=O)CC23C[C@H]4C[C@@H](C2)C[C@](C)(C4)C3)CC1 | inhibition [2]: 97% |
|  | 1.1 | 961 | 153 | C[C@H](CN1CCN(c2ncccn2)CC1)NC(=O)C12C[C@H]3C[C@@H](C1)C[C@@H](C2)C3 |  |
|  | 0.24 | 8.2 |  | COc1ccccc1N1CCN(CCNC(=O)C23CC4C[C@@H](C[C@H]2C4)C3)CC1.Cl.Cl | inhibition [6]: 100% |
| 56 |  |  |  | C[C@@]12C[C@@H]3C[C@@H](CC(CC(=O)OCCCN4CCN(c5cccc(C(F)(F)F)c5)CC4)(C3)C1)C2 |  |
| 9 |  |  |  | O=C(NCCN1CCN(C(c2ccc(Cl)cc2)c2ccc(Cl)cc2)CC1)NC12C[C@H]3C[C@@H](C1)C[C@@H](C2)C3 |  |
|  | 7 | 1600 | > 10000 | Cl.Cl.O=C(NCCCN1CCN(c2ncccn2)CC1)NC12C[C@H]3C[C@@H](C1)C[C@@H](C2)C3 |  |
| 80 |  |  |  | O=C(OCCCN1CCN(c2cccc(Cl)c2)CC1)C12C[C@H]3C[C@@H](C1)C[C@@H](C2)C3 | inhibition [2]: 67% |
|  | 0.7 | 1890 | 3390 | Cl.Cl.O=C(N[C@@H](Cc1ccccc1)CN1CCN(Cc2ccccc2)CC1)C12C[C@H]3C[C@@H](C1)C[C@@H](C2)C3 |  |
|  | 62 |  | 76 | O=C(N[C@H](COCc1ccccc1)CN1CCN(Cc2ccccc2)CC1)C12C[C@H]3C[C@@H](C1)C[C@@H](C2)C3 |  |
| 34 |  |  |  | C[C@@]12C[C@@H]3C[C@@H](CC(CC(=O)OCCN4CCN(c5cccc(Cl)c5)CC4)(C3)C1)C2 | inhibition [2]: 19% |
|  | 9 | 77 | 93 | COc1ccccc1N1CCN(CCC(=O)NC23C[C@H]4C[C@@H](C2)C[C@@H](C3)C4)CC1.Cl.Cl |  |
| 68 |  |  |  | C[C@@]12C[C@@H]3C[C@@H](CC(CC(=O)NCCCN4CCN(c5ncccn5)CC4)(C3)C1)C2 | inhibition [2]: 20% |
|  | 1 | 1360 | 1690 | O=C(N[C@@H](Cc1ccccc1)CN1CCN(c2ncccn2)CC1)C12C[C@H]3C[C@@H](C1)C[C@@H](C2)C3 |  |
|  | 11 |  |  | COc1ccccc1N1CCN(CCNC(=O)CC23C[C@H]4C[C@@H](C2)C[C@](C)(C4)C3)CC1 | inhibition [6]: 70% |
|  | 0.43 | 395 | 20 | O=C(N[C@H](Cc1ccccc1)CN1CCN(c2ncccn2)CC1)C12C[C@H]3C[C@@H](C1)C[C@@H](C2)C3 |  |
|  | 3.3 | 43.5 |  | COc1ccccc1N1CCN(CCCNC(=O)C23CC4C[C@@H](C[C@H]2C4)C3)CC1.Cl.Cl | inhibition [6]: 72% |
| 72 |  |  |  | C[C@@]12C[C@@H]3C[C@@H](CC(CC(=O)OCCN4CCN(c5ncccn5)CC4)(C3)C1)C2 | inhibition [2]: 39% |
|  | 2.3 | 722 | 1400 | Cl.Cl.O=C(N[C@H](Cc1ccccc1)CN1CCN(Cc2ccccc2)CC1)C12C[C@H]3C[C@@H](C1)C[C@@H](C2)C3 |  |
| 72 |  |  |  | O=C(OCCCN1CCN(c2ncccn2)CC1)C12C[C@H]3C[C@@H](C1)C[C@@H](C2)C3 | inhibition [2]: 33% |
| 75 |  |  |  | O=C(OCCCN1CCN(c2cccc(C(F)(F)F)c2)CC1)C12C[C@H]3C[C@@H](C1)C[C@@H](C2)C3 | inhibition [2]: 54% |
